Source: PubChem
In the library only some 3.4% were active in any assay of this set; here they are far more common.
UCH37 DUB inh = human UCH37 deubiquitinating enzyme inhibition | Q9Y5K5 | inhibition, % (concentration not given with the values) | purified proteasome/UCH37, Ub-AMC cleavage fluorescence | hit rate 0.33% among 330,000;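 active = mean inhibition over replicate wells above about 20%, limit read from the data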;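 also: 0% = compound-free wells with enzyme and 100% = wells lacking proteasome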
Target sequence (Q9Y5K5 whole entry, looked up): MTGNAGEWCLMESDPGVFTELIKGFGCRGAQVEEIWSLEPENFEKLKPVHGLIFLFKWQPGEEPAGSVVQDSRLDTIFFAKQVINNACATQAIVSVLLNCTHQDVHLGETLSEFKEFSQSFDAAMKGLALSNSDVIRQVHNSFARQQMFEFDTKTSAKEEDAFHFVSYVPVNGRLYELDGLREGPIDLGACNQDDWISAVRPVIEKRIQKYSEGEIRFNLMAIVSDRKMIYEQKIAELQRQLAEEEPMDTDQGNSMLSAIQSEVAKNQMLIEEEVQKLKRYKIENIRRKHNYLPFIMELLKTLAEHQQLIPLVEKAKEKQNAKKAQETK
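Material: human UCH37 enzyme supplied as purified proteasome complex / Amount: 0.15 nM proteasome as dispensed / Buffer or medium: pH 7.4 Tris-HCl (50 mM) with ovalbumin, ATP-MgCl2, DTT / Times: preincubation 30 min, reaction 25 min, room temperature / Technique: AMC fluorescence from Ub-AMC cleavage, excitation 355 nm, emission 460 nm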
APOBEC3A inh = human APOBEC3A DNA deaminase inhibition; P31941; recombinant A3A, FAM/TAMRA ssDNA deamination fluorescence; inhibition, % at 20 µM; hit rate 0.41% among 330,000;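 active = at least 40% inhibition at 20 µM here, with at most 30% in a related deaminase screen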;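 also: plate controls were A3A with DMSO for no effect and wells lacking A3A enzyme for full effect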
Target sequence (P31941 whole entry, looked up): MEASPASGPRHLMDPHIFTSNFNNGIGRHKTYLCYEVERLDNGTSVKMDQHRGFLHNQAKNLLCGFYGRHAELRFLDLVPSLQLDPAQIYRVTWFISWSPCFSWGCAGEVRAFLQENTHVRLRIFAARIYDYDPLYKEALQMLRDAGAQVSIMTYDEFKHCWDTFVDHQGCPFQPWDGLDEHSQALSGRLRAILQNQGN
PolyA inhibitor = inhibitors of polyadenylation in S. cerevisiae. S. cerevisiae SKY197-pL101 polyadenylation reporter, beta-gal luminescence; efflux-impaired pdr1/pdr3 knockout yeast; score 100 = 6 SD above DMSO. activity score, % at 12 µM. hit rate 0.02% among 300,000;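 active = lowest replicate activity score at least 50, where 100 means six control SD above control mean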;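 also: yeast exposed to compound for 9 h at 30 °C; higher score means more reporter readthrough which indicates perturbed polyadenylation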
APOBEC3G inh = APOBEC3G (human) deaminase inhibition | Q9HC16 | recombinant A3G, ssDNA deamination FAM/TAMRA fluorescence | inhibition, % at 20 µM | hit rate 0.28% among 330,000;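 active = inhibition of at least 40% at 20 µM, with no more than 30% in the related APOBEC3A deaminase screen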;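 also: plate controls were DMSO wells with A3G for no effect and wells lacking A3G enzyme for full effect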
Arrestin-AP2 inh = inhibitors of human beta-arrestin and AP2 interaction; FITC-arrestin peptide / GST-AP2 beads, flow cytometry; AP2 beta2 appendage carries R879A mutation; inhibition, % at 10 µM; hit rate 0.31% among 340,000; AID 504490;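 active = inhibition above a set limit, near 3 SD of compounds lacking own fluorescence, cut at about 54% in these data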;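 also: plate controls were DMSO wells for no effect and 5 µM unlabelled arrestin peptide for full effect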
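System: GST-tagged AP2 beta2-adaptin appendage (R879A) on 4 µm glutathione beads / Reagent: FITC-arrestin peptide, 50 nM / Detection: HyperCyt-sampled flow cytometry, FL1 channel, ex 488/em 535 nm / Timing: 12 min plus 1 h, RT / Buffer or medium: PBS plus Tween 20 (0.05%) and BSA (0.1%)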
AHR activator = activators of human aryl hydrocarbon receptor | AID 2796 | activation, % at 5 µM | hit rate 2.5% among 320,000 | AHR-responsive luciferase reporter cells, luminescence | P35869; in the data active = activation above about 47%;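 also: 0% = vehicle wells and 100% = reference agonist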
A3A conf = confirmation of human APOBEC3A DNA deaminase inhibitors; AID 493151; inhibition, % at 20 µM; hit rate 63% among 1,400; recombinant A3A, ssDNA deaminase UDG fluorescence assay; shares compounds with APOBEC3A inh;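 active = inhibition reaching a set limit, 80% of the first screen's cutoff, at 20 µM in any replicate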;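 also: plate controls were DMSO wells with A3A for no effect and wells lacking A3A enzyme for full effect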
UDG ctr A3A = counter-screen for APOBEC3A inhibitors: UDG; shares compounds with APOBEC3A inh; UDG counterscreen, FAM/TAMRA uracil oligo fluorescence; inhibition, % at 20 µM; 1,000 tested, under 10 active; call rule not given here
* hit, by the source's call; . = not tested or not shown.

SMILES	UCH37 DUB inh	APOBEC3A inh	PolyA inhibitor	APOBEC3G inh	Arrestin-AP2 inh	AHR activator	A3A conf	UDG ctr A3A
COC(=O)NN=Cc1cc2c(cc1Br)OCO2	5	.	.	.	.	.	.	.
CCn1c(/C=C/N(C(C)=O)c2ccccc2)[n+](CC)c2ccc(Cl)cc21	3	63*	-5	29	0	24	64*	0
Cc1onc(-c2c(Cl)cccc2Cl)c1C(=O)ON=C(C#N)c1ccccc1	1	.	.	.	.	.	.	.
CCn1c2ccccc2c2cc(C=Nn3cn[nH]c3=S)ccc21	-3	.	.	.	.	.	.	.
COc1ccc(CCCc2nnc(SCC(=O)Nc3ccc(OC)cc3)o2)cc1	0	45*	8	16	-37	0	71*	6
CC(=NOCON=C(C)c1ccccc1)c1ccccc1	-1	.	.	.	.	.	.	.
COc1ccc(C=NCCC2(O)CC(C)N(C)CC2C)cc1 (stereo unspecified)	4	48*	11	1	7	2	1	.
CCCSc1nc2sc3c(c2c(=O)[nH]1)CC(C)CC3 (stereo unspecified)	-2	0	8	-6	-10	24	.	.
Brc1ccc2[nH]ncc2c1	3	-2	-6	-7	8	2	.	.
Nc1c2c(nc3ccccc13)N(C1CCCCC1)CC2	-126	1	-2	0	3	36	.	.
O=c1oc(/C=C/c2ccc([N+](=O)[O-])s2)nc2ccccc12	2	43*	-23	4	6	2	33*	.
CCOc1cc(C=NNC(=O)c2ccccc2OCc2ccc(F)cc2)ccc1O	-5	.	.	.	.	.	.	.
COc1ccc(C)cc1NC(=O)COC(=O)c1ccc2c(c1)OCO2	1	0	.	-7	16	0	.	.
Cc1ccc(C(=O)NN=C2CCCc3ccccc32)c(C)c1	0	.	.	.	.	.	.	.
Cc1cc(C=Nn2cnnc2)c(C)n1-c1ccc(OCc2ccccc2F)cc1	2	.	.	.	.	.	.	.
Cc1ccc(C(=O)OCC(=O)NC2CCCCC2)o1	.	11	-8	-1	-1	2	.	.
CC(=O)NNS(=O)(=O)c1ccccc1[N+](=O)[O-]	3	47*	3	-2	3	-1	1	-3
CCOc1ccc(NC(=O)c2cc(C3CC3)nc3c2cnn3C(C)C)cc1OC	3	51*	.	10	-11	5	28	.
COc1ccc(OC)c(N(CC(=O)Nc2ccccc2)S(=O)(=O)c2ccccc2)c1	2	0	-13	-2	-7	10	.	.
CC1=CC(C)(C)[N+](C)=CN1c1ccccc1	0	57*	2	15	-9	2	70*	4
CC(C)c1ccc(N(CC(=O)NN=C2CCN(C)CC2)S(=O)(=O)c2ccccc2)cc1	4	65*	6	-4	1	8	3	7
CCN1CCN(c2ccc(S(=O)(=O)N3CCCCC3)cc2NC(=O)c2ccccc2)CC1	1	46*	6	7	16	2	23*	2
CCN(CC(=O)Nc1cc(Cl)ccc1C)C(=O)c1cc([N+](=O)[O-])ccc1N1CCOCC1	9	80*	0	3	4	5	0	.
Cc1cc(C)[n+](C)n1CC(O)Cn1c2ccccc2c2ccccc21 (stereo unspecified)	7	45*	13	11	41	2	76*	2
O=C(Nc1ccc2ncccc2c1)c1ccccc1Cl	2	46*	12	6	-2	9	75*	-2
SMILES	UCH37 DUB inh	APOBEC3A inh	PolyA inhibitor	APOBEC3G inh	Arrestin-AP2 inh	AHR activator	A3A conf	UDG ctr A3A
COc1ccc(NC(=O)/C(C#N)=C/c2ccc(Br)o2)cc1	4	67*	10	27	28	-5	58*	.
CC1CC(OCC(O)C[N+]2(C)CCOCC2)CC(C)(C)C1 (stereo unspecified)	2	62*	-2	18	-1	0	69*	4
O=C(Nc1nnc(SCc2c(Cl)cccc2Cl)s1)C1CC(=O)N(c2ccc3c(c2)OCCO3)C1 (stereo unspecified)	4	64*	10	21	-26	1	23	.
CCCc1n(CC(O)COCc2ccccc2)c2ccccc2[n+]1C (stereo unspecified)	-1	58*	8	8	-3	1	69*	-2
CCCOc1ccc(C(=O)Nc2ccccc2[N+](=O)[O-])cc1	-2	76*	-18	-2	8	0	-8	-3
O=C(NN=Cc1cc(Br)c(Br)o1)c1cc2ccccc2o1	-56	.	.	.	.	.	.	.
Cc1ccc(C=c2sc3n(c2=O)CN(c2cccc(Br)c2)CN=3)o1	0	.	.	.	.	.	.	.
CC(=NNc1ccc(C)c(Cl)c1)c1cccnc1	5	.	.	.	.	.	.	.
O=C(CSc1nccc(=O)[nH]1)N1N=C2/C(=C/c3ccco3)CCCC2C1c1ccco1 (stereo unspecified)	-4	46*	1	27	2	2	34*	0
CSc1ccccc1C(=O)Nc1nc2ccccc2c(=O)[nH]1	4	0	17	-2	24	4	.	.
CC[N+]1(CC)CC2CCC(C)(C1)C2(C)C (stereo unspecified)	0	58*	-1	9	-29	1	79*	8
Nc1nnnn1N=Cc1cccs1	3	.	.	.	.	.	.	.
COC(=O)c1ccc(N=CC2=C(O)CC(c3ccccc3)CC2=O)cc1 (stereo unspecified)	-124	1	11	-3	4	-1	.	.
O=C(NN=Cc1ccc(Cl)cc1)c1sccc1-n1cccc1	2	.	.	.	.	.	.	.
CCSc1nc2c([nH]c3ccccc32)c(=O)n1C	-4	2	-20	4	5	37	.	.
Cc1cccc(C(=O)OCC(=O)NCCNC(=O)COC(=O)c2cccc(C)c2C)c1C	0	40*	12	6	-11	3	17	.
Cc1[nH]nc2c1C(=NO)CC(c1ccccc1)C2 (stereo unspecified)	1	.	.	.	.	.	.	.
COc1ccc(N(CC(=O)NCCSc2ccc(C)cc2)S(=O)(=O)c2ccccc2)c(OC)c1	.	54*	-11	12	-9	-2	40*	-1
CC(=O)N(C)C1=C(O)c2ccccc2C(=O)C1=O	9	-3	4	-2	0	12	.	.
